How the values were obtained:
[1] = tested on: Escherichia coli; assay: Ability to support the growth of Escherichia coli strain BN3300 from 50&500 uM stock solution was determined in growth response assay; No growth around disc; type: functional, organism-based
How it was run: (§1)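 Disc growth-promotion assay on Escherichia coli K12 strains. Each strain was seeded in a soft nutrient agar overlay on nutrient agar plates. The overlay contained 0.1 mM deferriferrichrome A to make the plates iron deficient. Filter paper discs were each loaded with 10 μL of a 50–500 μM aqueous siderophore solution, with hydroxamate content checked by the ferric perchlorate reagent at 480 nm. Plates were incubated at 37 °C, and the diameter of the growth zone was scored at 12 and 24 h.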

[2] = tested on: Escherichia coli; assay: Ability to support the growth of Escherichia coli strain RWB7 from 50&500 uM stock solution was determined in growth response assay; No growth around disc; type: functional, organism-based; how it was run: as §1
[3] = tested on: Escherichia coli; assay: Ability to support the growth of Escherichia coli strain AN193 from 50&500 uM stock solution was determined in growth response assay; No growth around disc; type: functional, organism-based; how it was run: as §1
[4] = tested on: Escherichia coli; assay: Ability to support the growth of Escherichia coli strain BNV3040 from 50&500 uM stock solution was determined in growth response assay; type: functional; how it was run: as §1
[5] = tested on: Escherichia coli; assay: Ability to support the growth of Escherichia coli strain RW 193 from 50&500 uM stock solution was determined in growth response assay; type: functional; how it was run: as §1
[6] = tested on: Escherichia coli; assay: Ability to support the growth of Escherichia coli strain RWV193 from 50 uM stock solution was determined in growth response assay; type: functional; how it was run: as §1
[7] = tested on: Escherichia coli; assay: Ability to support the growth of Escherichia coli strain RWB7 from 50 uM stock solution was determined in growth response assay; No growth around disc; type: functional, organism-based; how it was run: as §1
[8] = tested on: Escherichia coli; assay: Ability to support the growth of Escherichia coli strain BN3300 from 50 uM stock solution was determined in growth response assay; No growth around disc; type: functional, organism-based; how it was run: as §1
[9] = tested on: Escherichia coli; assay: Ability to support the growth of Escherichia coli strain BNV3040 from 50 uM stock solution was determined in growth response assay; type: functional; how it was run: as §1
[10] = tested on: Escherichia coli; assay: Ability to support the growth of Escherichia coli strain RW 193 from 50 uM stock solution was determined in growth response assay; type: functional; how it was run: as §1
[11] = tested on: Escherichia coli; assay: Ability to support the growth of Escherichia coli strain AN193 from 50 uM stock solution was determined in growth response assay; type: functional; how it was run: as §1
[12] = tested on: Escherichia coli; assay: Ability to support the growth of Escherichia coli strain BN3300 from 100 uM stock solution was determined in growth response assay; No growth around disc; type: functional, organism-based; how it was run: as §1
[13] = tested on: Escherichia coli; assay: Ability to support the growth of Escherichia coli strain RWB7 from 100 uM stock solution was determined in growth response assay; No growth around disc; type: functional, organism-based; how it was run: as §1
[14] = tested on: Escherichia coli; assay: Ability to support the growth of Escherichia coli strain AN193 from 100 uM stock solution was determined in growth response assay; No growth around disc; type: functional, organism-based; how it was run: as §1
[15] = tested on: Escherichia coli; assay: Ability to support the growth of Escherichia coli strain RWV193 from 100 uM stock solution was determined in growth response assay; type: functional; how it was run: as §1
[16] = tested on: Escherichia coli; assay: Ability to support the growth of Escherichia coli strain RW 193 from 134 uM stock solution was determined in growth response assay; type: functional; how it was run: as §1
[17] = tested on: Escherichia coli; assay: Ability to support the growth of Escherichia coli strain RWB7 from 134 uM stock solution was determined in growth response assay; No growth around disc; type: functional, organism-based; how it was run: as §1
[18] = tested on: Escherichia coli; assay: Ability to support the growth of Escherichia coli strain BNV3040 from 134 uM stock solution was determined in growth response assay; type: functional; how it was run: as §1
[19] = tested on: Escherichia coli; assay: Ability to support the growth of Escherichia coli strain BN3300 from 134 uM stock solution was determined in growth response assay; No growth around disc; type: functional, organism-based; how it was run: as §1
[20] = tested on: Escherichia coli; assay: Ability to support the growth of Escherichia coli strain AN193 from 134 uM stock solution was determined in growth response assay; No growth around disc; type: functional, organism-based; how it was run: as §1
[21] = tested on: Escherichia coli; assay: Ability to support the growth of Escherichia coli strain BN3300 from […] was determined in growth response assay; type: functional; how it was run: as §1
[22] = tested on: Escherichia coli; assay: Ability to support the growth of Escherichia coli strain AN193 from 50 uM stock solution was determined in growth response assay; No growth around disc; type: functional, organism-based; how it was run: as §1
[23] = tested on: Escherichia coli; assay: Ability to support the growth of Escherichia coli strain AN193 from 130 uM stock solution was determined in growth response assay; No growth around disc; type: functional, organism-based; how it was run: as §1
[24] = tested on: Escherichia coli; assay: Ability to support the growth of Escherichia coli strain RWV193 from 130 uM stock solution was determined in growth response assay; No growth around disc; type: functional, organism-based; how it was run: as §1
[25] = tested on: Escherichia coli; assay: Ability to support the growth of Escherichia coli strain BN3300 from 130 uM stock solution was determined in growth response assay; No growth around disc; type: functional, organism-based; how it was run: as §1
[26] = tested on: Escherichia coli; assay: Ability to support the growth of Escherichia coli strain RW 193 from 130 uM stock solution was determined in growth response assay; No growth around disc; type: functional, organism-based; how it was run: as §1
[27] = tested on: Escherichia coli; assay: Ability to support the growth of Escherichia coli strain BNV3040 from 130 uM stock solution was determined in growth response assay; No growth around disc; type: functional, organism-based; how it was run: as §1
[28] = tested on: Escherichia coli; assay: Ability to support the growth of Escherichia coli strain RWB7 from 130 uM stock solution was determined in growth response assay; No growth around disc; type: functional, organism-based; how it was run: as §1
[29] = tested on: Escherichia coli; assay: Ability to support the growth of Escherichia coli strain RWB7 from 380 uM stock solution was determined in growth response assay; No growth around disc; type: functional, organism-based; how it was run: as §1
[30] = tested on: Escherichia coli; assay: Ability to support the growth of Escherichia coli strain AN193 from 380 uM stock solution was determined in growth response assay; No growth around disc; type: functional, organism-based; how it was run: as §1
[31] = tested on: Escherichia coli; assay: Ability to support the growth of Escherichia coli strain BN3300 from uM stock solution was determined in growth response assay; No growth around disc; type: functional, organism-based; how it was run: as §1
[32] = tested on: Escherichia coli; assay: Ability to support the growth of Escherichia coli strain RWV193 from 380 uM stock solution was determined in growth response assay; No growth around disc; type: functional, organism-based; how it was run: as §1
[33] = tested on: Escherichia coli; assay: Ability to support the growth of Escherichia coli strain RW 193 from 380 uM stock solution was determined in growth response assay; No growth around disc; type: functional, organism-based; how it was run: as §1
[34] = tested on: Escherichia coli; assay: Ability to support the growth of Escherichia coli strain BNV3040 from 380 uM stock solution was determined in growth response assay; No growth around disc; type: functional, organism-based; how it was run: as §1
[35] = tested on: Escherichia coli; assay: Ability to support the growth of Escherichia coli strain RWV193 from 200 uM stock solution was determined in growth response assay; type: functional; how it was run: as §1
[36] = tested on: Escherichia coli; assay: Ability to support the growth of Escherichia coli strain RWB7 from 200 uM stock solution was determined in growth response assay; No growth around disc; type: functional, organism-based; how it was run: as §1
[37] = tested on: Escherichia coli; assay: Ability to support the growth of Escherichia coli strain BN3300 from 200 uM stock solution was determined in growth response assay; No growth around disc; type: functional, organism-based; how it was run: as §1
[38] = tested on: Escherichia coli; assay: Ability to support the growth of Escherichia coli strain BNV3040 from 200 uM stock solution was determined in growth response assay; type: functional; how it was run: as §1

For CN(O)C(=O)CCCCCNC(=O)CC(CC(=O)NCCCCCC(=O)N(C)O)C(=O)NCCCCCC(=O)N(C)O, the Inhibitory diameter [1] was “Not toxic”, the Inhibitory diameter [2] was “Not toxic” and the Inhibitory diameter [3] was “Not toxic”. For the same molecule, the Inhibitory diameter [4] was 25 mm and the growth zone diameter [5] was 25 mm.

CC(=O)N(O)CCCCCNC(=O)CC(O)(CC(=O)NCCCCCN(O)C(C)=O)C(=O)O [ARTHROBACTIN] was tested, and the growth zone diameter [6] was less than 10 mm, the Inhibitory diameter [7] was “Not toxic” and the Inhibitory diameter [8] was “Not toxic”. For the same molecule, the growth zone diameter [9] was less than 10 mm, the Inhibitory diameter [10] was less than 10 mm and the growth zone diameter [11] was less than 10 mm.

CC(=O)N(O)CCCNC(=O)CC(CC(=O)NCCCN(O)C(C)=O)C(=O)NCCCN(O)C(C)=O was tested, and the Inhibitory diameter [12] was “Not toxic”, the Inhibitory diameter [13] was “Not toxic” and the Inhibitory diameter [14] was “Not toxic”. For the same molecule, the Inhibitory diameter [15] was 25 mm.

With CC(=O)N(O)CCCNC(=O)CN(CC(=O)NCCCN(O)C(C)=O)CC(=O)NCCCN(O)C(C)=O the growth zone diameter [16] was 25 mm, the Inhibitory diameter [17] was “Not toxic” and the Inhibitory diameter [18] was 25 mm. For the same molecule, the Inhibitory diameter [19] was “Not toxic” and the Inhibitory diameter [20] was “Not toxic”.

Work on O=C(N[C@H]1COC(=O)[C@@H](NC(=O)c2cccc(O)c2O)COC(=O)[C@@H](NC(=O)c2cccc(O)c2O)COC1=O)c1cccc(O)c1O [ENTEROBACTIN] yielded a growth zone diameter [21] of 25 mm.

With CC(=O)N(O)CCCCCNC(=O)c1cccc(C(=O)NCCCCCN(O)C(C)=O)n1 the Inhibitory diameter [12] was “Not toxic”, the Inhibitory diameter [13] was “Not toxic” and the Inhibitory diameter [14] was “Not toxic”. For the same molecule, the Inhibitory diameter [15] was 25 mm.

For FERRICHROME, the Inhibitory diameter [7] was “Not toxic”, the Inhibitory diameter [8] was “Not toxic” and the Inhibitory diameter [22] was “Not toxic”.

For CC(=O)N(O)CCCCCNC(=O)c1cc(C(=O)NCCCCCN(O)C(C)=O)cc(C(=O)NCCCCCN(O)C(C)=O)c1, the Inhibitory diameter [23] was “Not toxic”, the Inhibitory diameter [24] was “Not toxic” and the Inhibitory diameter [25] was “Not toxic”. For the same molecule, the Inhibitory diameter [26] was “Not toxic”, the Inhibitory diameter [27] was “Not toxic” and the Inhibitory diameter [28] was “Not toxic”.

For CC(=O)N(O)CCCC1NC(=O)C(CCCN(O)C(C)=O)NC1=O (centres undefined), the growth zone diameter [6] was 25 mm, the Inhibitory diameter [7] was “Not toxic” and the Inhibitory diameter [8] was “Not toxic”. For the same molecule, the growth zone diameter [9] was 25 mm, the Inhibitory diameter [10] was 25 mm and the growth zone diameter [11] was 25 mm.

For CC(=O)N(O)CCCNC(=O)c1cc(C(=O)NCCCN(O)C(C)=O)cc(C(=O)NCCCN(O)C(C)=O)c1, the Inhibitory diameter [29] was “Not toxic”, the Inhibitory diameter [30] was “Not toxic” and the Inhibitory diameter [31] was “Not toxic”. The Inhibitory diameter [32] was “Not toxic”, the Inhibitory diameter [33] was “Not toxic” and the Inhibitory diameter [34] was “Not toxic”.

With CC(=O)N(O)CCCNC(=O)c1cccc(C(=O)NCCCN(O)C(C)=O)n1 the Inhibitory diameter [12] was “Not toxic”, the Inhibitory diameter [13] was “Not toxic” and the Inhibitory diameter [14] was “Not toxic”. For the same molecule, the Inhibitory diameter [15] was 25 mm.

For CC(=O)N(O)CCCNC(=O)CC(O)(CC(=O)NCCCN(O)C(C)=O)C(=O)O [SCHIZOKINEN], the growth zone diameter [35] was 25 mm, the Inhibitory diameter [36] was “Not toxic” and the Inhibitory diameter [37] was “Not toxic”. For the same molecule, the growth zone diameter [38] was 25 mm.

— ChEMBL document CHEMBL1122956, “Artificial siderophores. 1. Synthesis and microbial iron transport capabilities” (1985)
